# Where “and” joins values, the source holds several entries; their conditions need not be identical. Identical values can stand only once. Like-named read-outs stand apart in the source and are kept apart here.
# How the values were obtained:
# small cell lung cancer = assay: Antitumor activity; assay type: in vivo, human; conditions: 1.0 mg/day
# Outline: (§1)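 Adults with advanced solid tumours received oral test compound 1.0 mg once daily, continuously in 28-day cycles, in the expansion part. Entry required germline BRCA1/2 mutation confirmed by BRACAnalysis or local laboratory (ovarian/peritoneal, breast, prostate, pancreatic), DNA repair deficiency, or SCLC or Ewing sarcoma. Investigators assessed response by RECIST 1.1. ORR had exact 95% CI (Clopper–Pearson); PFS was estimated by Kaplan–Meier.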
# [1] = system: BRCA mutation–associated breast cancer; assay: Antitumor activity; assay type: in vivo, human; conditions: 1.0 mg/day, BRCA1/2 mutation
# Outline: as §1
# [2] = system: BRCA-mutated ovarian cancer; assay: Antitumor activity; assay type: in vivo, human
# Outline: as §1
# [3] = Plasma pharmacokinetics after single and multiple daily dosing; conditions: human, in vivo; for Vd/F: Vz/F; for half-life: t1/2, mean (SD)
# pancreatic cancer = assay: Antitumor activity; assay type: in vivo, human
# Outline: as §1
# PARP1/2 = conditions: cited from earlier work
# [4] = Urinary elimination of parent compound; assay type: in vivo, human; conditions: daily dosing between 0.025 and 1.1 mg
# Outline: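 In dose escalation, fasted patients took a single oral dose, with PK sampling over 1 week. They then took the dose once daily for 28 days, followed by a 1-week break for sampling (doses 0.025–1.1 mg/day, 3+3 design). Urine was assayed by validated LC/MS-MS (LLOQ 25.0 pg/mL). Ae0–24, Fe0–24 and ARC0–24 came from noncompartmental analysis.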
# PARP = assay: PBMC PARP activity; assay type: in vivo, human
# [5] = assay type: in vivo; conditions: Part 1 and Part 2; none considered related to study treatment
# Ewing sarcoma = assay: Antitumor activity; assay type: in vivo, human; conditions: 1.0 mg/day, n = 13, CR + PR + SD ≥16 weeks
# Outline: as §1
# PARP–DNA complexes = conditions: in vitro, comparison with other PARP1/2 inhibitors, cited from earlier work
structure (smiles),measurement,setting,value
Cn1ncnc1[C@H]1c2n[nH]c(=O)c3cc(F)cc(c23)N[C@@H]1c1ccc(F)cc1 [talazoparib],Median PFS,"small cell lung cancer; SCLC, n = 23",11.1 weeks
same,ORR,"small cell lung cancer; SCLC, n = 23",8.7%
same,CBR,"small cell lung cancer; SCLC, n = 23, CR + PR + SD ≥16 weeks",26.1%
same,duration of response,small cell lung cancer; the two SCLC patients with PR,12.0 weeks
same,Median PFS,[1]; n = 14,34.6 weeks
same,ORR,[1]; n = 14,50.0%
same,CBR,"[1]; n = 14, CR + PR + SD ≥24 weeks",85.7%
same,Median PFS,"[2]; 1.0 mg/day, ovarian/peritoneal, BRCA1/2 mutation, analysis on 14 patients",36.4 weeks and 36.4 ^c weeks
same,ORR,"[2]; 1.0 mg/day, ovarian/peritoneal, BRCA1/2 mutation, n = 12",41.7%
same,CBR,"[2]; 1.0 mg/day, ovarian/peritoneal, BRCA1/2 mutation, n = 12, CR + PR + SD ≥24 weeks",66.7%
same,CBR lasting at least 24 weeks,"[2]; any dose level, BRCA-mutated ovarian cancer with measurable disease, n = 25",76%
same,"dose proportionality parameter β for AUC0–24, estimate (95% CI)",[3],0.95 (0.84–1.05)
same,"dose proportionality parameter β for Cmax, estimate (95% CI)",[3],1.11 (1.01–1.20)
same,time to maximum plasma concentration (Cmax),[3],≤ 2 h
same,AUC(0-inf),[3]; 0.025 mg,5.33 ng·h/mL
same,AUC(0-t),"[3]; 0.025 mg, AUC0–24, mean (SD)",0.952 ng·h/mL
same,AUC(0-t),"[3]; 0.025 mg, AUC0–t, mean (SD)",3.6 ng·h/mL
same,Cmax,"[3]; 0.025 mg, mean (SD)",0.06 ng/mL
same,Tmax,"[3]; 0.025 mg, Tmax, median (min, max)",7.92 h
same,Vd/F,"[3]; 0.025 mg, mean (SD)",756 L
same,half-life,[3]; 0.025 mg,100 h
same,AUC(0-inf),[3]; 0.05 mg,8.32 ng·h/mL
same,AUC(0-t),"[3]; 0.05 mg, AUC0–24, mean (SD)",1.16 ng·h/mL
same,AUC(0-t),"[3]; 0.05 mg, AUC0–t, mean (SD)",5.34 ng·h/mL
same,Cmax,"[3]; 0.05 mg, mean (SD)",0.0797 ng/mL
same,Vd/F,"[3]; 0.05 mg, mean (SD)",1240 L
same,half-life,[3]; 0.05 mg,129 h
same,AUC(0-inf),[3]; 0.1 mg,37.6 ng·h/mL
same,AUC(0-t),"[3]; 0.1 mg, AUC0–24, mean (SD)",3.16 ng·h/mL
same,Cmax,"[3]; 0.1 mg, mean (SD)",0.214 ng/mL
same,Tmax,"[3]; 0.1 mg, Tmax, median (min, max)",1.02 h
same,Vd/F,"[3]; 0.1 mg, mean (SD)",839 L
same,half-life,[3]; 0.1 mg,229 h
same,AUC(0-inf),[3]; 0.2 mg,92.7 ng·h/mL
same,Tmax,[3]; 0.2 mg,1.03 h
same,AUC(0-t),"[3]; 0.2 mg, AUC0–24, mean (SD)",9.13 ng·h/mL
same,AUC(0-t),"[3]; 0.2 mg, AUC0–t, mean (SD)",39.3 ng·h/mL
same,Cmax,"[3]; 0.2 mg, mean (SD)",0.788 ng/mL
same,Vd/F,"[3]; 0.2 mg, mean (SD)",678 L
same,half-life,[3]; 0.2 mg,212 h
same,AUC(0-inf),[3]; 0.4 mg,60.1 ng·h/mL
same,AUC(0-t),"[3]; 0.4 mg, AUC0–24, mean (SD)",13.5 ng·h/mL
same,AUC(0-t),"[3]; 0.4 mg, AUC0–t, mean (SD)",43.7 ng·h/mL
same,Cmax,"[3]; 0.4 mg, mean (SD)",1.83 ng/mL
same,Tmax,"[3]; 0.4 mg, Tmax, median (min, max)",2.03 h
same,Vd/F,"[3]; 0.4 mg, mean (SD)",1050 L
same,half-life,[3]; 0.4 mg,102 h
same,AUC(0-inf),[3]; 0.6 mg,120 ng·h/mL
same,AUC(0-t),"[3]; 0.6 mg, AUC0–24, mean (SD)",37.9 ng·h/mL
same,AUC(0-t),"[3]; 0.6 mg, AUC0–t, mean (SD)",97.9 ng·h/mL
same,Cmax,"[3]; 0.6 mg, mean (SD)",4.1 ng/mL
same,Tmax,"[3]; 0.6 mg, Tmax, median (min, max)",0.835 h
same,Vd/F,"[3]; 0.6 mg, mean (SD)",441 L
same,half-life,[3]; 0.6 mg,58.6 h
same,AUC(0-inf),[3]; 0.9 mg,188 ng·h/mL
same,AUC(0-t),"[3]; 0.9 mg, AUC0–24, mean (SD)",58.2 ng·h/mL
same,AUC(0-t),"[3]; 0.9 mg, AUC0–t, mean (SD)",160 ng·h/mL
same,Cmax,"[3]; 0.9 mg, mean (SD)",6.1 ng/mL
same,Tmax,"[3]; 0.9 mg, Tmax, median (min, max)",2 h
same,Vd/F,"[3]; 0.9 mg, mean (SD)",468 L
same,half-life,[3]; 0.9 mg,60.4 h
same,AUC(0-inf),[3]; 1 mg,200 ng·h/mL
same,AUC(0-t),"[3]; 1 mg, AUC0–24, mean (SD)",85.1 ng·h/mL
same,AUC(0-t),"[3]; 1 mg, AUC0–t, mean (SD)",182 ng·h/mL
same,Cmax,"[3]; 1 mg, mean (SD)",10.6 ng/mL
same,Tmax,"[3]; 1 mg, Tmax, median (min, max)",1.03 h
same,Vd/F,"[3]; 1 mg, mean (SD)",415 L
same,half-life,[3]; 1 mg,52.9 h
same,AUC(0-inf),[3]; 1.1 mg,235 ng·h/mL
same,AUC(0-t),"[3]; 1.1 mg, AUC0–24, mean (SD)",91.6 ng·h/mL
same,AUC(0-t),"[3]; 1.1 mg, AUC0–t, mean (SD)",201 ng·h/mL
same,Cmax,"[3]; 1.1 mg, mean (SD)",13.2 ng/mL
same,Tmax,"[3]; 1.1 mg, Tmax, median (min, max)",1 h
same,Vd/F,"[3]; 1.1 mg, mean (SD)",549 L
same,half-life,[3]; 1.1 mg,71 h
same,ORR,"pancreatic cancer; 1.0 mg/day, pancreatic, n = 10",20.0%
same,CBR,"pancreatic cancer; 1.0 mg/day, pancreatic, n = 10, CR + PR + SD ≥16 weeks",30.0%
same,CBR ≥16 weeks,pancreatic cancer; 13 patients with pancreatic cancer from Part 1 and Part 2,31%
same,catalytic activity compared with olaparib and rucaparib,PARP1/2,equivalent catalytic activity to olaparib and rucaparib
same,urinary elimination kinetics of the parent compound,[4],linear urinary elimination kinetics
same,"PARP activity, mean (SD)","PARP; multiple dosing 0.025 mg/day, n = 3",172 (206) % baseline
same,"PARP activity, mean (SD)","PARP; multiple dosing 0.05 mg/day, n = 3",141 (52.5) % baseline
same,"PARP activity, mean (SD)","PARP; multiple dosing 0.1 mg/day, n = 3",102 (98.0) % baseline
same,"PARP activity, mean (SD)","PARP; multiple dosing 0.2 mg/day, n = 3",14.7 (5.04) % baseline
same,"PARP activity, mean (SD)","PARP; multiple dosing 0.4 mg/day, n = 3",111 (96.5) % baseline
same,"PARP activity, mean (SD)","PARP; multiple dosing 0.6 mg/day, n = 4",24.7 (8.19) % baseline
same,"PARP activity, mean (SD)","PARP; multiple dosing 0.9 mg/day, n = 4",34.7 (27.4) % baseline
same,"PARP activity, mean (SD)","PARP; multiple dosing 1.1 mg/day, n = 2",16.3 (5.63) % baseline
same,deaths associated with an AE during the study,[5],eight
same,CBR,Ewing sarcoma,23.1%
same,trapping PARP–DNA complexes at sites of single-strand DNA breaks,PARP–DNA complexes,most potent PARP1/2 inhibitor in vitro
same,trapping PARP–DNA complexes at sites of single-strand DNA breaks,PARP–DNA complexes; listed as Talazoparib,superior in trapping PARP–DNA

# Reference: publication PMC5905335 (Cancer discovery, 2017)
